≈ marks a conversion by molar mass, not a printed value.
Columns and labels:
Format in all cases: functional
Aspergillus niger = test: Antimicrobial activity against Aspergillus niger ATCC 10335 after 48 hrs by agar dilution method; details: ATCC 10335, 48 h
Summary of the method: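 A. niger maintained on potato dextrose agar at 27 °C. Tested by agar dilution on Sabouraud glucose agar with 2-fold serial DMSO dilutions of pure compounds (400–3.125 µg/mL) added to the medium, final DMSO ≤2%. Inoculum was 10^6 spores/mL, hemocytometer-counted, applied by 0.010 mL loop. Incubation at 29 °C for 48 h, in triplicate. MIC was the lowest concentration preventing visible growth.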

Candida albicans = test: Antimicrobial activity against Candida albicans ATCC 10231 after 24 hrs by agar dilution method
Summary of the method: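 C. albicans kept on Sabouraud glucose agar, which also served as the assay medium. Pure compounds in DMSO were diluted 2-fold serially (400–3.125 µg/mL) into the agar, final DMSO ≤2%. An inoculum of 10^5 cells/mL (hemocytometer) was spotted with a 0.010 mL calibrated loop. Plates were held at 29 °C for 24 h, in triplicate. MIC was the lowest concentration inhibiting visible growth.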

[1] = test system: Trichophyton mentagrophytes; test: Antimicrobial activity against Trichophyton mentagrophytes ATCC 28185 after 72 hrs by agar dilution method; details: ATCC 28185, 72 h
Summary of the method: (§1)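 Dermatophytes maintained on potato dextrose agar at 27 °C. Assayed by agar dilution on Sabouraud glucose agar. Pure compounds in DMSO were serially diluted 2-fold (400–3.125 µg/mL) into the medium, with final DMSO ≤2%. Spots of 10^6 spores/mL (hemocytometer count) were applied with a 0.010 mL loop. Plates ran at 29 °C for 72 h, in triplicate. MIC was the lowest concentration with no visible growth.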

Trichophyton rubrum = test: Antimicrobial activity against Trichophyton rubrum ATCC 28188 after 72 hrs by agar dilution method; details: ATCC 28188, 72 h; summary of the method: as §1

| Compound | MIC (Aspergillus niger) [µg/mL] | MIC (Candida albicans; ATCC 10231, 24 h) [µg/mL] | MIC [1] [µg/mL] | MIC (Trichophyton rubrum) [µg/mL] | MIC (Candida albicans) [µg/mL] |
| --- | --- | --- | --- | --- | --- |
| C[C@H]1CO[C@@]2(O[C@H]3C[C@H]4[C@@H]5C[C@H](O[C@@H]6O[C@H](C)[C@@H](O)[C@H](O[C@@H]7O[C@@H](C)[C@H](O)[C@@H](O)[C@H]7O)[C@H]6O)[C@H]6C[C@@H](O)CC[C@]6(C)[C@H]5CC[C@]4(C)[C@H]3[C@@H]2C)[C@@H](O)C1 | 200 (≈ 270 µM) | 200 (≈ 270 µM) | 200 (≈ 270 µM) | 200 (≈ 270 µM) |  |
| C[C@@H]1CC[C@@]2(OC1)O[C@H]1C[C@H]3[C@@H]4C[C@H](O[C@@H]5O[C@H](C)[C@@H](O)[C@H](O)[C@H]5O)[C@H]5C[C@@H](O)CC[C@]5(C)[C@H]4CC[C@]3(C)[C@H]1[C@@H]2C | > 400 | 200 (≈ 346 µM) | 25 (≈ 43.2 µM) | 50 (≈ 86.4 µM) |  |
| C[C@@H]1CC[C@@]2(OC1)O[C@H]1C[C@H]3[C@@H]4C[C@H](O[C@@H]5O[C@H](C)[C@@H](O)[C@H](O[C@@H]6OC[C@@H](O)[C@H](O)[C@H]6O)[C@H]5O)[C@H]5C[C@@H](O)CC[C@]5(C)[C@H]4CC[C@]3(C)[C@H]1[C@@H]2C | 100 (≈ 141 µM) | 200 (≈ 281 µM) | 12.5 (≈ 17.6 µM) | 12.5 (≈ 17.6 µM) |  |
| C[C@@H]1CC[C@@]2(OC1)O[C@H]1C[C@H]3[C@@H]4C[C@H](O[C@@H]5OC[C@@H](O)[C@H](O)[C@H]5O)[C@H]5C[C@@H](O)CC[C@]5(C)[C@H]4CC[C@]3(C)[C@H]1[C@@H]2C | > 400 | 200 (≈ 354 µM) | 100 (≈ 177 µM) | 100 (≈ 177 µM) |  |
| C[C@@H]1CC[C@@]2(OC1)O[C@H]1C[C@H]3[C@@H]4C[C@H](O[C@@H]5O[C@H](C)[C@@H](O)[C@H](O[C@@H]6O[C@@H](C)[C@H](O)[C@@H](O)[C@H]6O)[C@H]5O)[C@H]5C[C@@H](O)CC[C@]5(C)[C@H]4CC[C@]3(C)[C@H]1[C@@H]2C | 400 (≈ 552 µM) | 200 (≈ 276 µM) | 200 (≈ 276 µM) | 50 (≈ 69 µM) |  |
| Clc1ccc(COC(Cn2ccnc2)c2ccc(Cl)cc2Cl)c(Cl)c1 (centres undefined) [MICONAZOLE] | 8 (≈ 19.2 µM) |  | 4 (≈ 9.61 µM) | 4 (≈ 9.61 µM) |  |
| NYSTATIN |  |  |  |  | 8 |

— ChEMBL document CHEMBL1150157, “Five new steroidal saponins from Solanum chrysotrichum leaves and their antimycotic activity” (2002)
